# Experimental data gathered from unrelated publications.
# Organism: Klebsiella pneumoniae
# Read-out: microbial growth
SMILES,test,test system,MIC
COC(=O)c1cc(-c2ccc(OC)c(NC(=O)Nc3ccc(Cl)c(Cl)c3)c2)on1,broth dilution,BAA1705,> 64 µg/mL
Cc1c(NN=C(C#N)C2=NC(=O)CS2)c(=O)n(-c2ccccc2)n1C,broth dilution,,0.98 µg/mL
CCCCCCC#Cc1cncc(-c2nnc(SCc3cc([N+](=O)[O-])cc([N+](=O)[O-])c3)n2C)c1,,,≥ 20 µg/mL
Fc1c(F)c(F)c(-c2c(F)c(F)c(F)c(F)c2F)c(F)c1F,,ATCC13883,> 250 µg/mL
CCCCCCCCCC(=O)N[C@@H](Cc1c[nH]c2ccccc12)C(=O)N[C@H](CC(N)=O)C(=O)N[C@@H](CC(=O)O)C(=O)N[C@@H]1C(=O)NCC(=O)N[C@@H](CCCN)C(=O)N[C@@H](CC(=O)O)C(=O)N[C@H](C)C(=O)N[C@@H](CC(=O)O)C(=O)NCC(=O)N[C@H](CO)C(=O)N[C@@H]([C@H](C)CC(=O)O)C(=O)N[C@@H](CC(=O)c2ccccc2N)C(=O)O[C@@H]1C,broth dilution,ATCC10031,> 64 µg/mL
CCCCCCC#Cc1cncc(-c2nnc(Sc3ccc([N+](=O)[O-])cc3[N+](=O)[O-])n2C)c1,,,≥ 20 µg/mL
COC(=O)c1cc(-c2cccc(NC(=O)Nc3ccccc3C)c2)on1,broth dilution,BAA1705,> 64 µg/mL
Fc1c(F)c(F)c(F)c(F)c1F,,ATCC13883,> 250 µg/mL
COC(=O)c1cc(-c2cccc(NC(=O)Nc3cccc(C#N)c3)c2)on1,broth dilution,BAA1705,> 64 µg/mL
CN[C@@H]1[C@H](O)[C@H](NC)[C@H]2O[C@@]3(O)C(=O)C[C@@H](C)O[C@H]3O[C@@H]2[C@H]1O,broth dilution,ATCC33495,> 200 µg/mL
